# Compound activity as filed in PubChem.
# LMPTP inh: blocks human LMPTP phosphatase; P24666; recombinant LMPTP-A, OMFP fluorogenic substrate, fluorescence intensity; inhibition, % at 20 µM; 360,000 tested, 0.22% active; AID 651560;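 active means compounds that cut the enzyme signal by at least half of the control window in the single-dose screen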;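 further: plate controls were DMSO wells with enzyme plus substrate for no effect and substrate without enzyme for full effect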
#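 Buffer or medium: Bis-Tris pH 6.0, DTT, detergent; Assay system: LMPTP-A enzyme; Quantity: 0.625 nM enzyme; Detection: endpoint fluorescence intensity; Times: 50 min dark incubation at room temperature; Controls: substrate-only low control, DMSO enzyme-plus-substrate high control; Doses: single 20 µM dose; Read-out: percent inhibition versus substrate-only and uninhibited controls; Reagent: 400 µM OMFP.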
# SUMO1-SIM PPI: modulators of human SUMO1-mediated protein-protein interactions | P63165 | SUMO1 binding to a labelled peptide, TR-FRET, 1 h | inhibition, % at 20 µM | 360,000 tested, 0.33% active | AID 602429; in the data active means inhibition above about 37%
# Target sequence (P63165 whole entry, looked up): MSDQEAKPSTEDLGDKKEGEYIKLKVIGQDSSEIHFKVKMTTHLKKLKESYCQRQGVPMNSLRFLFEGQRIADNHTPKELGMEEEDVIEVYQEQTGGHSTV
# STEP block: STEP (human) phosphatase inhibition; P54829; recombinant STEP, OMFP fluorogenic substrate, fluorescence; inhibition, % at 20 µM; 360,000 tested, 0.25% active; AID 588621;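 active means inhibition at 20 µM, scaled per plate between control wells, above about 37%, limit read from the data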;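 further: 0% = DMSO with enzyme and substrate and 100% = substrate only without enzyme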
#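 material = STEP tyrosine phosphatase | reagent = fluorogenic phosphatase substrate OMFP at 25 µM final | doses = single compound dose of 20 µM, 1% DMSO final | schedule = 20 min reaction, room temperature, in the dark | measured by = fluorescence, 480/540 nm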
# CASP6 VEID inh: blocks human caspase-6 cleavage activity; P55212; purified caspase-6, Z-VEID-R110 cleavage fluorescence; inhibition, % at 12.5 µM; 350,000 tested, 0.53% active;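 active means mean inhibition across replicates at least about 35%, with every replicate also reaching that limit, limit read from the data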;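 further: 0% = median of neutral control wells and 100% = no fluorescence left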
# Target sequence (P55212 24-179 limits assumed): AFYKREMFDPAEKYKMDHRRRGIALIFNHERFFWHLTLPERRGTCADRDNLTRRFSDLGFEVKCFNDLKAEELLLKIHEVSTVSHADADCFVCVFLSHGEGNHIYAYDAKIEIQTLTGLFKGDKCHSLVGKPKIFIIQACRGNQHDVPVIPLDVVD
# Target sequence (P55212 194-293 limits assumed): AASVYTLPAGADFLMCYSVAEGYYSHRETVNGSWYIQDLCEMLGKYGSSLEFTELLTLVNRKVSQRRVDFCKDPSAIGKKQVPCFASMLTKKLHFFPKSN
# Scp1 inh: Scp-1 (human) phosphatase inhibition; Q9GZU7; Recombinant Scp1, phosphopeptide, malachite green phosphate absorbance; inhibition, % at 20 µM; 340,000 tested, 0.88% active; AID 493091;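 active means inhibition above about 50% at 20 µM, limit read from the data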;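 further: plate controls were DMSO wells with enzyme for no effect and wells lacking enzyme for full effect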
# Target sequence (Q9GZU7 76-261 limits assumed): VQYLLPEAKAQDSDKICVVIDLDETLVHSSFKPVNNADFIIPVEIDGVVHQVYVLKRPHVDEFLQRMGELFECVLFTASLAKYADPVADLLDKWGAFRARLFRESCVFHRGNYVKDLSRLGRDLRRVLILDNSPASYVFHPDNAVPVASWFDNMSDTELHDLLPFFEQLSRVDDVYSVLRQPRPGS
#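 System: truncated SCP-1 phosphatase (76-261aa); medium: Tris acetate buffer pH 5.5 with MgCl2 and Tween-20; incubation: 45 min room-temperature reaction, 5 min colour, 30 min stabiliser; compound: single 20 µM dose, 1% DMSO; reagent: Phosphorylated 17-residue peptide substrate; read-out: % inhibition at 20 µM; technique: colorimetric free-phosphate detection, absorbance 630 nm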
# DNMT1 inh: blocks human DNA methyltransferase DNMT1; 360,000 tested, 0.83% active; P26358; DNMT1 molecular beacon, Hinp1I cleavage, fluorescence; inhibition (reported as % activation of signal), % at 10 µM; AID 588458; in the data active means inhibition above about 50%
# DNMT1 interf DR: beacon fluorescence artifact, dose response counter-screen. molecular beacon fluorescence, spectral interference counter-screen. shares compounds with DNMT1 inh. 200 tested, under 10 active. IC50, µM; call rule not given here
# DNMT1 confirm: confirmation of human DNMT1 inhibitors; shares compounds with DNMT1 inh; DNMT1 molecular beacon HinP1I cleavage, fluorescence; inhibition, % at 10 µM; 2,300 tested, 8% active; AID 602385;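 active means average inhibition of at least 30% in the single-concentration confirmation test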
# DNMT1 interf: beacon fluorescence artifact counter-screen | shares compounds with DNMT1 inh | DNMT1 molecular beacon spectral interference counterscreen, fluorescence 485/520 | activation (fluorescence interference), % at 10 µM | 2,300 tested, 1% active | AID 602387;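 active means activation of at least 30% at 10 µM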;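 further: DNMT1 catalytic domain with a HinP1I cleavage step and a FAM/dabcyl DNA beacon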
# * hit, by the source's call; . = not tested or not shown. Hits are enriched below; roughly 1.7% of the tested compounds scored in any of these assays.
SMILES,LMPTP inh,SUMO1-SIM PPI,STEP block,CASP6 VEID inh,Scp1 inh,DNMT1 inh,DNMT1 confirm,DNMT1 interf,others
C=C1C(=O)OC2C1CCC(C)=C1C(=O)C3OC3(C)C12 (stereo not given),-0.9,4.2,-2.1,12.6,4.1,72.2*,7.6,7.5,
O=C(Nc1ccc(O)c2c(=O)cc(-c3cccc(Cl)c3)oc12)c1ccccc1Cl,1.4,0.3,4.8,-2.2,-8.1,53.5*,1.8,-2.5,
CCOc1ccccc1N(CC(=O)NCCSc1ccccn1)S(=O)(=O)c1ccccc1,0.2,5.4,-1.4,0.3,-5.5,0.5,.,.,
CCCCCOc1ccc(C(=O)CCC(=O)NC(C)c2ccc(S(N)(=O)=O)cc2)cc1 (stereo not given),0.7,9.9,1.2,5.3,-3.8,74.9*,2.3,2.1,
Cc1ccc(NCc2ccccc2OCc2ccccc2F)cc1,4.1,-3.8,-1.2,.,2.5,-4.9,.,.,
O=C(/C=C/c1ccc([N+](=O)[O-])cc1)/C=C/c1ccco1,20.0,12.3,6.5,19.2,.,91.3*,4.7,3.3,
C=CCn1c(COc2ccc(Cl)cc2)nnc1SCC(=O)c1c(N)n(C)c(=O)n(C)c1=O,17.4,-2.2,4.3,3.4,-7.3,73.0*,4.3,1.8,
CCCNC(=O)Cn1c(=O)/c(=C/c2ccc(-c3cccc([N+](=O)[O-])c3)o2)s/c1=C\C(=O)C(C)(C)C,2.4,1.0,-25.3,-3.8,-7.6,68.1*,17.1,23.4,
O=C(Nc1ccc(Cc2ccc(NC(=O)Nc3cccnc3)cc2)cc1)Nc1cccnc1,16.2,14.9,1.1,-1.4,.,51.5*,-0.5,0.0,
CCOc1ccc(Cn2c(=O)oc3ccc(C)cc32)cc1OC,1.7,-7.3,1.1,.,-7.8,2.2,.,.,
Nc1ccc2nc(N3CCOCC3)sc2c1,0.2,-3.2,-0.5,-0.8,-3.3,-10.2,.,.,
O=C(CSc1nc2c(cnn2-c2ccccc2)c(=O)[nH]1)c1ccc(Cl)cc1,-1.3,4.6,0.9,-3.2,-4.0,86.2*,30.9*,3.8,DNMT1 interf DR=>99
Cc1cc(Cl)cc(C)c1OCCCCCn1ccnc1,-3.1,-4.0,-3.0,-2.4,-3.7,0.4,.,.,
Nc1ccc2nc3c(=O)n(C4CCCCC4)c(=O)[nH]c3nc2c1,-1.7,-20.9,-59.5,-0.5,-9.0,33.7,.,.,
CSc1ccc(/C=C/C(=O)OCC(=O)NC2CCCCCC2)cc1,0.1,-8.5,-2.5,-3.5,.,65.1*,0.8,5.8,
O=C(COC(=O)c1ccc([N+](=O)[O-])o1)NC1CCCC1,0.7,-27.9,3.4,10.2,-2.7,-8.1,.,.,
CC1CC(NC(=O)N(C)C)N(C)C(=O)N1 (stereo not given),-1.0,-0.4,-5.0,14.6,0.0,66.3*,3.8,7.3,
Cc1ccc(C(=O)Nc2ccc3c4c(cccc24)CC3)cc1[N+](=O)[O-],-0.9,-4.4,-0.6,0.0,-7.3,-5.4,.,.,
CC1CCN(C2=NN3C(=N)/C(=C\c4ccc(OC(=O)c5ccco5)cc4)C(=O)N=C3S2)CC1,0.5,13.1,1.6,0.0,34.8,16.1,.,.,
O=C(C[C@H]1C/C=C\C[C@H](Cc2ccc(F)cc2)C(=O)O[C@@H](c2ccccc2)CNC1=O)N[C@@H](CO)Cc1ccccc1,-1.3,-2.2,-2.4,0.3,-3.5,62.5*,0.2,-6.0,
Cc1cccc2cc(C3CC(c4cccs4)=NN3C(=O)CCC(=O)O)c(Cl)nc12 (stereo not given),0.5,-3.8,0.9,4.9,24.2,1.7,.,.,
Oc1c(CN2CCOCC2)cc(CN2CCOCC2)cc1CN1CCOCC1,-1.6,4.2,1.1,-21.5,-7.6,87.3*,1.3,4.5,
O=S(=O)(NCC(O)c1ccccc1)c1ccc(-c2ccccn2)s1 (stereo not given),-0.4,-7.4,-1.3,0.6,-3.3,0.6,.,.,
Cc1[nH]c2ccccc2c1SCCN,1.6,-1.2,-0.2,0.4,2.4,-47.4,.,.,
O=C(C1CCCN1S(=O)(=O)c1cccc2cccnc12)N1CCc2ccccc21 (stereo not given),0.1,0.4,0.6,2.4,-12.2,1.8,.,.,
SMILES,LMPTP inh,SUMO1-SIM PPI,STEP block,CASP6 VEID inh,Scp1 inh,DNMT1 inh,DNMT1 confirm,DNMT1 interf,others
C=CCn1c(SCC(=O)NC2CCCC2)nc2ccccc21,2.0,3.3,-2.2,1.8,.,70.1*,2.6,3.2,
CSc1ccccc1NC(=O)c1cc2c(=O)n3ccccc3nc2s1,0.9,-2.5,1.1,0.3,-6.0,3.3,.,.,
CCOC(=O)N1CCN(C(=O)COc2ccccc2[N+](=O)[O-])CC1,-0.9,-3.0,-2.3,0.9,-0.4,1.4,.,.,
CCCCc1cc(=O)oc2cc(C)c(CN3CCCC3)c(O)c12,3.0,26.8,-2.1,.,-0.1,95.6*,3.0,7.3,
O=S(=O)(c1cc(O)ccc1O)c1cccc2c(S(=O)(=O)c3cc(O)ccc3O)cccc12,74.6*,58.1*,83.7*,.,69.0*,95.4*,83.2*,3.3,DNMT1 interf DR=>99
CCCNC(=O)N1[C@@H](C#N)[C@H](c2ccc(C#Cc3cccc(F)c3)cc2)[C@@H]1CO,.,.,.,1.4,.,.,.,.,
CCN(CC)c1nc(N)n(CCSC(=S)N(C)C)c(=O)n1,-0.8,-1.8,2.6,3.5,-18.7,-1.2,.,.,
O=C(CN1C(=O)S/C(=C\c2ccc(-c3cc(C(=O)O)ccc3Cl)o2)C1=O)Nc1ccc2c(c1)OCO2,74.1*,113.9*,90.5*,1.4,.,96.5*,21.6,-12.8,DNMT1 interf DR=>99
Cc1ccc(C)c(/C(O)=C2/C(=O)C(=O)N(CCN3CCOCC3)C2c2ccco2)c1 (stereo not given),-1.0,0.2,2.6,.,27.1,83.2*,2.4,3.0,
Nc1c(C(=O)NCc2ccccc2)nnn1Cc1ccc(F)cc1,0.6,4.1,4.2,0.1,-15.5,50.1*,3.8,6.2,
O=C(O)CN1C(=O)/C(=C\c2cc(Br)ccc2OCc2ccccc2Cl)SC1=S,15.6,22.4,14.9,75.6*,34.5,64.8*,71.3*,-7.5,DNMT1 interf DR=>99
O=C(COC(=O)c1ccc(S(=O)(=O)Nc2ccccc2)cc1)NCCN1C(=O)CSC1=O,-0.9,2.1,0.5,.,-6.0,-0.7,.,.,
C=CCN(C(=O)c1csnn1)C(C(=O)NCc1ccccc1)c1ccccc1F (stereo not given),-1.3,4.3,-1.7,0.0,-10.1,0.6,.,.,
